{"data": "Assay results gathered from unrelated publications", "target": "Serine/threonine-protein kinase STK11 (STK11, Homo sapiens, UniProt Q15831)", "Residues used in one study (Q15831 1-433)": "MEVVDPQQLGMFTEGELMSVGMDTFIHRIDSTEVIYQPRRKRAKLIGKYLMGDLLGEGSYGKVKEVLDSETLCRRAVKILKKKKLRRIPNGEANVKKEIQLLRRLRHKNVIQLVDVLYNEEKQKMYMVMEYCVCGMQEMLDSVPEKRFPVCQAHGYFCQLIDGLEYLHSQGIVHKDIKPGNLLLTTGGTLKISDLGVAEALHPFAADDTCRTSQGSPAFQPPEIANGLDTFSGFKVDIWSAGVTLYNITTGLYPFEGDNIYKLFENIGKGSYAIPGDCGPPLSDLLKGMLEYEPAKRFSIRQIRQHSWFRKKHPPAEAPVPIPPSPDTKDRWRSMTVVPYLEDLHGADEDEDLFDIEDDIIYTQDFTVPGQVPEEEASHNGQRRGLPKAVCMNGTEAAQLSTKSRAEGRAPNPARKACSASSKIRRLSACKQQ", "note": "Protocols differ between the studies behind these lines."}
{"Compound": "C=CC(=O)N1CCC([C@@H]2CCNc3c(C(N)=O)c(-c4ccc(Oc5ccccc5)cc4)nn32)CC1", "effect on": "enzyme activity", "mode": "inhibitor", "concentration": "1 µM", "quantity": "inhibition", "result": "10%"}
{"Compound": "COc1ccc2oc(-c3ccc4nc(N)oc4c3)c/c(=N\\c3ccccc3NC(=O)CCN)c2c1", "effect on": "binding", "concentration": "1 µM", "quantity": "remaining binding", "result": "99%"}
{"Compound": "N#Cc1ccc(NC(=O)Nc2ccccc2)cc1", "effect on": "cell-free assay", "technique": "competition with immobilised ligand", "concentration": "25 µM", "quantity": "remaining binding", "result": "85%"}
{"Compound": "CC(C)S(=O)(=O)c1ccc2nccc(Nc3ccc4sc(C5CCCC5)nc4c3)c2c1", "effect on": "enzyme activity", "mode": "inhibitor", "concentration": "1 µM", "quantity": "activity vs control", "result": "109%"}
{"Compound": "CCCCC(=O)Nc1ccc(-c2ccc3ncn(CCC)c(=O)c3c2)cn1", "effect on": "binding", "technique": "competition with immobilised ligand", "concentration": "0.5 µM", "quantity": "remaining binding", "result": "84%"}
{"Compound": "COc1ccc2[nH]c3c4[nH]c5ccc(OC)cc5c4c4c(c3c2c1)C(=O)NC4=O", "effect on": "binding", "technique": "competition with immobilised ligand", "concentration": "1 µM", "quantity": "remaining binding", "result": "99%"}
{"Compound": "CO[C@@H]1[C@H](N(C)C(=O)c2ccccc2)C[C@H]2O[C@]1(C)n1c3ccccc3c3c4c(c5c6ccccc6n2c5c31)C(=O)NC4", "effect on": "enzyme activity", "mode": "inhibitor", "concentration": "1 µM", "quantity": "inhibition", "result": "94%"}
{"Compound": "C[C@H]1CC[C@H](n2c3cnccc3c3cnc(Nc4ccc5c(n4)CCN(C(=O)CO)C5)nc32)CC1", "effect on": "binding", "technique": "competition with immobilised ligand", "concentration": "1 µM", "quantity": "remaining binding", "result": "71%"}
{"Compound": "C#Cc1cnc(Nc2ccnc(CO)c2)nc1Nc1ccccc1S(C)(=O)=NC#N (stereo not drawn)", "effect on": "cell-free assay", "concentration": "1 µM", "quantity": "remaining signal", "result": "45%"}
